Hits are enriched below; roughly 2.1% of the tested compounds scored in any of these assays.
MIN6 prolif – inducers of MIN6 beta-cell proliferation, primary screen, ATP luminescence, uHTS; MIN6 cells proliferation, ATPlite luminescence, 48 h; cells starved in 0.2% serum; 100% = growth in 10% serum; proliferation, % at 10 µM; hit rate 0.29% among 330,000; AID 2380, 2010;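 active = compounds whose signal lies at least 3.5 SD above the mean of all wells on their plate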;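 also: 0% = DMSO-treated cells in low-serum medium and 100% = 10% serum control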
H9c2 protect – cardioprotection against H2O2-induced cell death, primary screen, uHTS, H9c2 cells, ATPLite luminescence; H9c2 cardiomyocytes, H2O2 injury protection, 2 h; protection from H2O2 cell death, % at 20 µM; hit rate 0.63% among 360,000;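 active = compounds giving at least 50% protection of heart cells from peroxide-induced death in the single-dose screen, raw or plate-pattern-corrected value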;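 also: 0% = DMSO wells with peroxide and 100% = DMSO wells without peroxide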
CRFR2-BP ag – agonists of CRF-BP/CRF-R2 complex, primary screen, cell-based, HEK293, calcium dye fluorescence, uHTS | hit rate 0.46% among 350,000 | AID 588473, 2011 | CRF-binding protein / CRF receptor 2 complex (human) | calcium dye fluorescence (FLIPR); percent of saturating CRF peptide response | activation, % at 13.2 µM;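 active = activation of at least 50%, plus an integration ratio under a set limit after plate pattern correction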;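 also: plate controls were neutral control wells without compound for no effect and CRF at EC100 for full effect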
hiPSC survival – enhancers of single-cell hiPSC survival, primary screen, ATPlite luminescence | survival enhancement, % at 20 µM | 100% = ROCK inhibitor wells, 0% = DMSO | hit rate 0.044% among 360,000; in the data active = survival enhancement above about 18%;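 also: cells exposed to compounds for 16 hours before the ATP read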
UCH37 inh – inhibitors of human UCH37 deubiquitinase, primary screen, biochemical, Ub-AMC cleavage, fluorescence; Ubiquitin carboxyl-terminal hydrolase isozyme L5 (Homo sapiens), Q9Y5K5; purified proteasome/UCH37; inhibition, % (test concentration not listed); hit rate 0.33% among 330,000; AID 588478, 2011;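 active = mean inhibition over replicate wells above about 20%, limit read from the data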;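 also: 0% = compound-free wells with enzyme and 100% = wells lacking proteasome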
Target sequence (Q9Y5K5 whole entry, looked up): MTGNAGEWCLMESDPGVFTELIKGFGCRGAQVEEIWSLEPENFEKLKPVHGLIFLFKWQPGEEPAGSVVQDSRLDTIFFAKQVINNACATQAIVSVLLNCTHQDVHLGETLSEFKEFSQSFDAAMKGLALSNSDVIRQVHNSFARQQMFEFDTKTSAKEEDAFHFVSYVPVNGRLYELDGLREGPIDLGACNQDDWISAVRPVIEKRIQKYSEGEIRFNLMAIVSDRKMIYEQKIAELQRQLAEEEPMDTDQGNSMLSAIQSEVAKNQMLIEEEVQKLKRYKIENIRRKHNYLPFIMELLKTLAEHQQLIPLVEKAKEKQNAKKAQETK
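Material: human UCH37 enzyme supplied as purified proteasome complex. Measure: % inhibition of Ub-AMC cleavage fluorescence. Medium: pH 7.4 Tris-HCl (50 mM) with ovalbumin, ATP-MgCl2, DTT. Times: 30 min preincubation with enzyme, 25 min cleavage at room temperature. Detection: AMC fluorescence intensity at 355/460 nm.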
CRFBP-R2 block – antagonists of CRF-BP/CRF-R2 complex, primary screen, cell-based, HEK293, calcium dye fluorescence, uHTS; CRF-induced calcium fluorescence; inhibition, % at 11.8 µM; hit rate 0.59% among 350,000; AID 588475, 2011;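 active = inhibition of the ligand-induced calcium signal above about 50% at the single tested concentration, limit read from the data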
* hit, by the source's call; . = no result given.

SMILES	MIN6 prolif	H9c2 protect	CRFR2-BP ag	hiPSC survival	UCH37 inh	CRFBP-R2 block
COc1ccc(-c2nnc(SCC(=O)NN=Cc3ccccc3C(=O)O)n2-c2ccccc2)cc1	.	.	.	.	0.9	.
CCn1cc(C(=O)NCc2cccc(F)c2)c(=O)c2cc(F)c(N3CCN(C(=O)c4ccco4)CC3)cc21	-3.5	54.8*	0.3	-0.5	-54.1	-0.6
Cc1ccc(N2CCN(C(=O)CN3C(=O)c4ccccc4C3=O)CC2)cc1	-1.5	-3.7	0.1	-0.9	0.0	55.7*
COc1cc(/C=C/c2[nH]c(=O)[nH]c(=O)c2[N+](=O)[O-])cc([N+](=O)[O-])c1O	-3.6	8.5	-0.6	-0.4	21.0*	15.3
Cc1ccc(C)c(N2CCN(C(=O)c3cc4ccccn4n3)CC2)c1	-1.3	1.0	119.4*	2.9	6.9	-83.5
COc1cc(-c2ccc3cc(OC)c(OC)c(OC)c3c2)cc(OC)c1OC	.	4.3	0.6	-0.9	.	58.2*
COc1cc(CCC(=O)NC2(C)CCS(=O)(=O)C2)cc(OC)c1OC (stereo unspecified)	0.5	-3.7	-1.6	-0.3	-0.7	53.1*
NC(=S)NN=Cc1coc2ccc(F)cc2c1=O	.	.	.	.	2.1	.
O=C(Nc1ccccc1)c1cccc2c(-c3cccnc3)coc12	.	62.6*	.	0.5	.	.
COc1ccc(-c2cc(NC=O)c3ncc(-c4ccc(C(C)=O)cc4)n3c2)cn1	.	63.5*	.	-2.7	.	.
CCCn1c(=O)c(C(=O)Nc2ccccc2)c(O)c2ccccc21	-2.9	57.3*	1.4	4.2	-7.2	7.5
O=C(NN=Cc1ccc(F)c(F)c1)c1cccc(S(=O)(=O)N2CCCCC2)c1	.	.	.	.	-0.1	.
COc1ccc(C(=O)NNC(=S)NC(=O)C(C)(C)C)cc1	-2.4	12.5	127.1*	0.3	4.0	43.5
COc1ccc(C2C(C(=O)c3cccs3)=C(O)C(=O)N2c2cccc(C)n2)cc1 (stereo unspecified)	-0.4	1.2	-0.1	0.7	10.4	5.1
Cc1cc(Cl)ccc1NC(=O)CCC(=O)NN=Cc1cc([N+](=O)[O-])ccc1O	.	.	.	.	1.0	.
O=C1CCC(C(=O)Nc2ccccc2N2CCCC2)=NN1	4.5	-1.4	1.5	-0.3	2.9	-0.6
C/C(=N\NC(=O)c1c(Br)c(C)nn1C)c1ccc(NC(=O)c2ccoc2C)cc1	-0.5	51.5*	-0.2	-0.8	.	-25.1
CC(C)n1nc(C(=O)OCC(=O)c2c[nH]c3ccccc23)c2ccccc2c1=O	-2.4	62.4*	0.8	-1.7	3.5	-19.2
O=C1c2cccc3cccc(c23)C(=O)N1CCO	.	-1.1	-2.6	6.0	.	-5.6
CC1CCc2c(sc(N=CN(C)C)c2C#N)C1 (stereo unspecified)	.	.	.	.	7.5	.
CN(C)/C=C(\C#N)C(=O)NN=C(CC(=O)C(F)(F)F)c1ccco1	.	.	.	.	1.9	.
C[C@H](CO)N1C[C@H](C)[C@@H](CN(C)S(=O)(=O)c2ccc(F)cc2)Oc2ccc(NC(=O)Nc3ccc4c(c3)OCO4)cc2C1=O	-2.5	62.1*	-1.2	-0.1	2.6	0.6
Cc1ccc(-n2nc3c(c2NC(=O)c2cccs2)CSC3)cc1	-2.5	-5.8	5.2	0.5	-1.2	-11.3
O=CN/N=C/c1c(O)ccc2ccccc12	-5.1	30.3	87.9*	-0.1	.	-62.5
Cc1ccc(C=NNC(=O)C2COc3cc4ccccc4cc3O2)o1 (stereo unspecified)	.	.	.	.	-1.3	.
CC(C)(C=NO)/[N+]([O-])=C/c1ccccc1C(F)(F)F	.	.	.	.	4.0	.
CCCCN1C(=O)/C(=C/C=C2/CC(C)(C)CN2C)SC1=S	0.0	-11.7	195.6*	-1.4	9.1	-267.7
COc1cc(/C=C2/C(=O)ON=C2c2ccccc2)ccc1O	-1.0	4.7	4.4	-1.8	-2.9	55.7*
O=C(Cn1[nH]c(=O)c2ccccc2c1=O)OCC(=O)c1ccc(F)c(F)c1	-0.2	30.6	0.0	-2.1	.	-3.6
CC(=NNC(=O)CNc1ccc(C)cc1)c1ccc(Cl)cc1	.	.	.	.	1.1	.
